Screening results: PubChem BioAssay, several laboratories
Most compounds without a hit are left out; they make up all but 1.6% or so of the library.
Rpn11 block = blocks the human proteasome subunit Rpn11; O00487; human 26S proteasome, Ub4-pepOG fluorescence polarization; 20S core pre-blocked with epoxomicin; calls only at 20 µM; 0.59% of 360,000 active; AID 588493;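 active = inhibition at 20 µM, scaled to each plate's controls, above about 33%, limit read from the data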
TPT1 inh = inhibitors of Candida albicans tRNA 2'-phosphotransferase TPT1; inhibition, % at 5 µM; 0.81% of 300,000 active; AID 1962; recombinant caTPT1, FP RNA substrate dephosphorylation;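 active = inhibition above the mean of all tested compounds plus 3 SD, set per screening campaign, cut at about 24% in these data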
PKA-R2B act = PKA-R2B complex activation; PKA-R2B holoenzyme dissociation, Cy5-IP20 fluorescence polarization; R2B truncated from residue 108, S112A mutant; 0% DMSO only, 100% 113 µM cGMP; activation, % at 11.4 µM; P22694+P31323; 0.079% of 340,000 active;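 active = activation above a cutoff set at the mean over all compounds plus 3 SD, cut at about 18% in these data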;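 note: higher means more holoenzyme dissociation and a rise in polarization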
HNF4A DNA FP = change in binding of human HNF4 alpha to DNA; P41235; HNF4a-FITC DNA binding, fluorescence polarization, 1 h; activity change, % at 10 µM; 0.3% of 360,000 active; in the data active = activity change above about 30%, passing the limit was not always enough
CSN inh = blocks human CSN-mediated cullin deneddylation; Q92905; Purified CSN, SCF-Nedd8-OG deneddylation, fluorescence polarization; inhibition, % at 12.5 µM; 0.38% of 360,000 active;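 active = pattern-corrected inhibition above about 35%, with an unprinted fluorescence ratio check between 0.5 and 1.5, limit read from the data, passing the limit was not always enough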
Target sequence (Q92905 whole entry, looked up, one chain of several): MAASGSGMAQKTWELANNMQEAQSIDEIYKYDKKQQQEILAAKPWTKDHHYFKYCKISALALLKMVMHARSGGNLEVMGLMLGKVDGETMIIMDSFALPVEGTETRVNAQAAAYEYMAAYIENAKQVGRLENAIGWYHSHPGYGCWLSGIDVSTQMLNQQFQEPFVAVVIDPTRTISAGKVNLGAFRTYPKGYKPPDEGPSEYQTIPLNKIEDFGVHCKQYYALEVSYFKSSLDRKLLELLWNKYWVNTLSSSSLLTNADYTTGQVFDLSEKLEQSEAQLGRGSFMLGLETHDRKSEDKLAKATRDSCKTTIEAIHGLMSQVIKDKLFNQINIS
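Assay system: purified human Csn5 enzyme expressed in HEK293T cells; measure: % inhibition; also added: SCFSkp2-Nedd8OG substrate at 10 nM final; technique: fluorescence polarization; times: reaction 90 min, room temperature; medium: Tris buffer pH 7.5, NaCl, DTT, Tween-20, trehalose, ovalbumin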
PKA-R1A act = activates the PKA-R1A holoenzyme complex | P00514+P68181 | PKA-R1A dissociation, Cy5-IP20 fluorescence polarization; scaled: DMSO 0%, 113 µM cGMP 100% | activation, % at 11.4 µM | 0.083% of 340,000 active | AID 504707;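 active = percent activation above the mean of all tested compounds plus 3 SD, cut at about 19% in these data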;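 note: higher means more PKAc released from R1A so a rise in polarization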
R1A FP artifact = FP assay interference, PKA-R1A counter-screen. shares compounds with PKA-R1A act. Cy5-IP20 peptide alone, fluorescence polarization artifact counterscreen. activation, % at 11.4 µM. 7% of 280 active. AID 504799;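 active = mean activation over triplicate runs exceeds the adjusted cutoff derived for the parent primary screen, cut at about 19% in these data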;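 note: no PKA protein present so any polarization rise reflects compound interference; higher means stronger polarization artifact and likely false positive in parent screen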
PKA-R1A confirm = confirmation of PKA-R1A complex activators | AID 504800 | Cy5-IP20 fluorescence polarization, PKA-R1A holoenzyme dissociation | shares compounds with PKA-R1A act | activation, % at 11.4 µM | 9% of 280 active;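 active = mean activation over replicate wells exceeds the adjusted hit threshold taken from the earlier primary screen, cut at about 20% in these data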
Target sequence (P00514 whole entry, looked up): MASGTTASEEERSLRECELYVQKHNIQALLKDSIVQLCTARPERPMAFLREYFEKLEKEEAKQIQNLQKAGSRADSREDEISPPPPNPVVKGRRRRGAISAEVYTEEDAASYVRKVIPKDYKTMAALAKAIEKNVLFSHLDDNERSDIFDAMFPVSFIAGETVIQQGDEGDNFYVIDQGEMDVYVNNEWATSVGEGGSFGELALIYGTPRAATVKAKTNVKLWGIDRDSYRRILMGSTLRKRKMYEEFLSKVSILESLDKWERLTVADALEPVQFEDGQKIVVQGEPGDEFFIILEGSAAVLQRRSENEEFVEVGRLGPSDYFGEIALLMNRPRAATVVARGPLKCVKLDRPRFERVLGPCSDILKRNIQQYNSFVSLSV
Large screens that a line does not name were inactive (follow-up assays come after a bar, where shown).

CCN1C(=O)/C(=C/N(C)C)c2ccccc21	PKA-R1A act 19 | R1A FP artifact inactive | PKA-R1A confirm inactive
CCOC(=O)C1CCN(CC(C)(C)NS(=O)(=O)c2ccccc2)CC1	PKA-R1A act 20.7 | R1A FP artifact inactive | PKA-R1A confirm inactive
Cc1ccnc(SCc2cc(=O)c(OC(=O)c3cc([N+](=O)[O-])ccc3Cl)co2)n1	PKA-R1A act 19 | R1A FP artifact inactive | PKA-R1A confirm inactive
COc1cccc2cc(-c3nnc(SCC(=O)Nc4cc(C(F)(F)F)ccc4Cl)n3N)oc12	PKA-R1A act 20 | R1A FP artifact inactive | PKA-R1A confirm inactive
COc1ccccc1-n1ccnc(SCC(=O)NCCc2ccccc2)c1=O	none
CCOc1ccccc1Nc1nc(N)nc(CSc2nncn2C)n1	PKA-R1A act 21 | R1A FP artifact inactive | PKA-R1A confirm inactive
CCCCCCCn1c(C)nnc1-c1cnn(C)c1N	PKA-R1A act 20 | R1A FP artifact inactive | PKA-R1A confirm inactive
O=C1[C@H](Cc2ccccc2)NCC=CC[C@@H](c2ccc(Cl)cc2)N1Cc1ccccc1	none (no result: TPT1 inh)
O=C(COC(=O)C1CC(=O)N(Cc2ccco2)C1)Nc1ccc(F)cc1F (stereo unspecified)	PKA-R1A act 20 (no result: TPT1 inh) | R1A FP artifact inactive | PKA-R1A confirm inactive
O=C(Cc1ccc(NC(=O)C2CCN(C(=O)c3ccccc3)CC2)cc1)Nc1cccc(C(=O)N2CCCCC2)c1	none (no result: TPT1 inh)
CCOc1ccc2nc(NC(=O)c3ccc(OCC4CCCO4)cc3)sc2c1 (stereo unspecified)	none
CC(C)N1C(=O)CCC1C(=O)NCc1ccco1 (stereo unspecified)	none
Cc1ccc(S(=O)(=O)N/N=C/c2cc(Br)c(C)o2)cc1	none
COc1ccc(N2C(=O)CSC2c2ccc([N+](=O)[O-])cc2)cc1 (stereo unspecified)	PKA-R1A act 20 | R1A FP artifact inactive | PKA-R1A confirm inactive
CC#CC(=O)NC1CCCN(C2Cc3ccccc3C2)C1 (stereo unspecified)	PKA-R1A act 19 | R1A FP artifact inactive | PKA-R1A confirm inactive
O=C(NCCc1ccc(Cl)cc1)c1ccc(NC2=NC3CS(=O)(=O)CC3S2)cc1 (stereo unspecified)	none
COC(=O)C1=CN(c2cccc(Cl)c2)C=C(C(=O)OC)C1c1cccc(OC)c1	PKA-R1A act 18.6 (no result: TPT1 inh) | R1A FP artifact inactive | PKA-R1A confirm inactive
CC(C)C(=O)Nc1ccc(-c2ccc3nncn3n2)cc1	none
COc1ccc(CN2CCNC(=O)C2CC(=O)N(C)Cc2nccs2)cc1OC (stereo unspecified)	none
CC(C)N1C(=O)/C(=C\c2nc3ccccc3c(=O)[nH]2)c2ccccc21	none
Fc1ccc(Nc2cccc3nccnc23)cc1	none
Cc1cccc(N2CC(c3nc4ccccc4[nH]3)CC2=O)c1 (stereo unspecified)	none
COc1ccc2c(c1OC)C(=O)OC2Nc1ncccc1C (stereo unspecified)	PKA-R1A act 19 | R1A FP artifact inactive | PKA-R1A confirm inactive
COC(=O)CSc1nc2sc3c(c2c(=O)n1-c1ccccc1)CCN(C)C3	none
O=C1NC(=O)C(Cc2cccc(Oc3ccccc3)c2)S1 (stereo unspecified)	none
COc1cc(OC)cc(-c2nc(-c3ccccc3OC)no2)c1	PKA-R1A act 19 | R1A FP artifact inactive | PKA-R1A confirm inactive
COC(=O)c1c[nH]c(=S)n1Cc1ccccc1	none (no result: TPT1 inh)
CC(C)Nc1ccc(C(CC(N)=O)NC(=O)c2ccc(Br)cc2)cc1[N+](=O)[O-] (stereo unspecified)	none
O=C(Nc1ccc(Br)cc1)c1cc(-c2ccc3c(c2)OCO3)on1	none
O=C(O)Cc1sc(Nc2cccc3ccccc23)nc1-c1ccc(F)cc1	none (no result: TPT1 inh)
Cc1c(Br)cc(C(=O)NC2CCCCC2)c(C)c1C	PKA-R1A act 23.0 | R1A FP artifact inactive | PKA-R1A confirm inactive
COc1cc(C=c2c3ccccc3n3c2cc(-c2ccccc2)[n+]3C)cc(OC)c1OC	none (no result: TPT1 inh)
COCCNc1nc2c(-c3cccc(C(F)(F)F)c3)nnn2c2ccccc12	none
O=C(/C=C/c1ccccc1)Nc1cccc(C(=O)NC2CC2)c1	PKA-R1A act 19 (no result: TPT1 inh) | R1A FP artifact inactive | PKA-R1A confirm inactive
CNC(=O)COc1ncnc2scc(-c3ccc(F)cc3)c12	PKA-R1A act 19.2 | R1A FP artifact inactive | PKA-R1A confirm inactive
CC(=O)Nc1ccc(S(=O)(=O)N2CCc3cc4c(cc3C2C)OCCCO4)cc1 (stereo unspecified)	PKA-R1A act 21 | R1A FP artifact inactive | PKA-R1A confirm inactive
CC1CC(N(C(=O)c2ccco2)c2ccccc2)c2ccccc2N1C(=O)c1ccco1 (stereo unspecified)	PKA-R1A act 19 | R1A FP artifact inactive | PKA-R1A confirm inactive
CCc1ccc(NC(=O)CSc2nnc(-c3ccccn3)n2C)cc1	PKA-R1A act 19 | R1A FP artifact inactive | PKA-R1A confirm inactive
Cn1ncc(Br)c1C(=O)NC1C2CC3CC(C2)CC1C3 (stereo unspecified)	none
CCOc1ccc(NC(=O)CN(C)C(=O)CCNC(=O)c2ccco2)cc1OCC	PKA-R1A act 19 (no result: TPT1 inh) | R1A FP artifact inactive | PKA-R1A confirm inactive
COc1cc(/C=C2\SC(N)=NC2=O)ccc1OCC(=O)Nc1ccc(C)cc1	none
COc1ccccc1Oc1coc2cc(OCC(N)=O)ccc2c1=O	PKA-R1A act 19 | R1A FP artifact inactive | PKA-R1A confirm inactive
O=C(NCc1ccccc1)C1CC(=O)N(c2ccc(OCC(=O)N3CCOCC3)cc2)C1 (stereo unspecified)	none
O=C1N/C(=N/O)S/C1=C/c1cccc([N+](=O)[O-])c1	none
CC1CCCN(C(=O)CCS(=O)(=O)c2ccc3c(c2)NC(=O)C(C)S3)C1 (stereo unspecified)	none
CCOC(=O)C1=NNC(C(=O)c2ccc(OC)cc2)C1c1ccccc1 (stereo unspecified)	PKA-R1A act 19.9 | R1A FP artifact inactive | PKA-R1A confirm inactive
CCCS(=O)(=O)c1ccc(COC(=O)c2ccc(NC(C)=O)cc2)cc1	PKA-R1A act 22.0 | R1A FP artifact inactive | PKA-R1A confirm inactive
COc1ccc(C2C(C#N)=C(N)OC(C(C)(C)C)=C2C#N)cc1OC (stereo unspecified)	PKA-R1A act 19.9 | R1A FP artifact inactive | PKA-R1A confirm inactive
